Experimental data reported in ChEMBL document CHEMBL1141180, “Synthesis and antiviral activity of helioxanthin analogues” (J Med Chem, 2005).

Experiments:
[1] = system: CCRF-CEM; assay: Cytotoxicity against CEM cell lines of human; assay type: functional; conditions: read-out: ID50 (the source's name)
[2] = system: Human alphaherpesvirus 2; assay: Effective concentration to inhibit 50% of herpes simplex virus type 2 replication in a cell culture model; assay type: functional, organism-based
[3] = system: Human gammaherpesvirus 4; assay: Effective concentration to inhibit 50% of epstein Barr virus replication in a cell culture model; assay type: functional, organism-based
[4] = system: Hepatitis B virus; assay: Effective concentration to inhibit 50% of hepatitis B virus replication in a cell culture model; assay type: functional, organism-based
[5] = system: Hepatitis C virus; assay: Effective concentration to inhibit 50% of hepatitis C virus replication in a cell culture model; assay type: functional, organism-based, Hepacivirus hominis
How it was run: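 HCV replicon Huh-Luc/neo cells grown to confluence, then treated with varying drug concentrations in DMEM with 10% dFBS for 3 days. Medium was removed and cells lysed in passive lysis buffer, shaken 15 min at room temperature. Lysate was mixed with luciferase substrate and luminescence read immediately as the measure of replicon activity.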

[6] = system: MT2; assay: Cytotoxicity against MT-2 cell lines of human; assay type: functional; conditions: read-out: ID50 (the source's name)
[7] = system: Human alphaherpesvirus 1; assay: Effective concentration to inhibit 50% of herpes simplex virus type 1 replication in a cell culture model; assay type: functional, organism-based
[8] = Effective concentration to inhibit 50% of human immunodeficiency virus replication in a cell culture model; assay type: functional
[9] = Effective concentration to inhibit 50% of cytomegalovirus (CMV) replication in a cell culture model; assay type: functional

SMILES | IC50 [1] [µM] | EC50 [2] [µM] | EC50 [3] [µM] | EC50 [4] [µM] | EC50 [5] [µM] | IC50 [6] [µM] | EC50 [7] [µM] | EC50 [8] [µM] | EC50 [9] [µM]
CNC(=O)c1cc2ccc3c(c2c(-c2ccc4c(c2)OCO4)c1C(=O)O)OCO3 | 29 | > 25 | > 20 | > 10 | > 10 | 26 | 12 | > 26 | –
O=c1[nH][nH]c(=O)c2c(-c3ccc4c(c3)OCO4)c3c4c(cc(Cl)c3cc12)OCO4 | 38 | > 40 | > 20 | > 20 | 10 | 54 | > 7 | > 54 | –
O=C(O)c1cc2ccc3c(c2c(-c2ccc4c(c2)OCO4)c1COCc1ccccc1)OCO3 | > 50 | > 25 | > 20 | > 10 | > 10 | 48 | > 25 | > 48 | –
O=C1NC(=O)c2c1cc1ccc3c(c1c2-c1ccc2c(c1)OCO2)OCO3 | – | – | – | > 10 | – | – | – | – | –
O=C(O)c1cc2c(Br)cc3c(c2c(-c2ccc4c(c2)OCO4)c1CO)OCO3 | 46.5 | > 50 | > 20 | > 18 | – | 50 | > 50 | > 50 | > 20
O=C(O)c1cc2c(Cl)cc3c(c2c(-c2ccc4c(c2)OCO4)c1CO)OCO3 | > 100 | > 20 | > 20 | > 10 | > 10 | 60 | > 50 | > 60 | > 20
CC(=O)NN1C(=O)c2cc3ccc4c(c3c(-c3ccc5c(c3)OCO5)c2C1=O)OCO4 | 93 | > 40 | > 20 | 1 | > 10 | > 100 | > 40 | > 100 | –
O=C1OCc2c1cc1c(Br)cc3c(c1c2-c1ccc2c(c1)OCO2)OCO3 | 100 | > 50 | > 15 | > 40 | > 10 | > 100 | > 50 | > 100 | –
COC1=NC(=O)c2c1cc1ccc3c(c1c2-c1ccc2c(c1)OCO2)OCO3 | > 100 | > 50 | > 20 | > 5 | > 10 | > 100 | > 50 | > 100 | –
O=C1c2cc3ccc4c(c3c(-c3ccc5c(c3)OCO5)c2C(=O)N1CCCO)OCO4 | 27 | > 30 | > 5 | > 20 | > 10 | 22 | > 30 | > 22 | 8.1
O=c1[nH][nH]c(=O)c2c(-c3ccc4c(c3)OCO4)c3c4c(cc(I)c3cc12)OCO4 | 40 | > 40 | > 20 | > 10 | 10 | 35 | > 40 | > 2 | –
O=C1NCc2c1cc1ccc3c(c1c2-c1ccc2c(c1)OCO2)OCO3 | 4.5 | 0.16 | 11 | 0.08 | 1 | 4 | 0.29 | > 4 | –
O=C1c2cc3ccc4c(c3c(-c3ccc5c(c3)OCO5)c2CN1CCCO)OCO4 | 6 | 7 | > 20 | > 0.9 | > 10 | 8 | 5 | > 8 | –
CC(=O)NN1Cc2cc3ccc4c(c3c(-c3ccc5c(c3)OCO5)c2C1=O)OCO4 | 32 | 40 | > 20 | 0.03 | > 10 | 25 | 17 | > 25 | –
O=c1[nH][nH]c(=O)c2c(-c3ccc4c(c3)OCO4)c3c4c(ccc3cc12)OCO4 | 50 | 1.4 | > 25 | 0.03 | > 10 | 16 | 1.4 | 2.7 | –
O=C1c2cc3ccc4c(c3c(-c3ccc5c(c3)OCO5)c2CN1CCCOCc1ccccc1)OCO4 | 67 | > 20 | > 20 | > 20 | 10 | 28 | 13 | > 28 | –
COc1ccc(-c2c(C(=O)O)c(C(N)=O)cc3ccc4c(c23)OCO4)cc1OC | 3 | > 3 | > 20 | 0.8 | 3 | 10 | 0.8 | > 10 | –
Nc1ccn([C@H]2CC[C@@H](CO)O2)c(=O)n1 [ZALCITABINE] | 5 | – | – | – | – | 70 | – | 0.8 | –

SMILES | IC50 [1] [µM] | EC50 [2] [µM] | EC50 [3] [µM] | EC50 [4] [µM] | EC50 [5] [µM] | IC50 [6] [µM] | EC50 [7] [µM] | EC50 [8] [µM] | EC50 [9] [µM]
CN1Cc2cc3ccc4c(c3c(-c3ccc5c(c3)OCO5)c2C1=O)OCO4 | 27 | 14 | > 20 | 0.08 | 3 | 26 | 14 | > 26 | –
O=C1c2cc3ccc4c(c3c(-c3ccc5c(c3)OCO5)c2C(=O)N1O)OCO4 | 17 | > 30 | > 5 | > 10 | > 10 | 16 | > 30 | > 16 | –
O=C(O)c1cc2ccc3c(c2c(-c2ccc4c(c2)OCO4)c1C(=O)O)OCO3 | > 100 | > 50 | > 20 | > 10 | > 10 | > 100 | > 50 | > 100 | –
O=C(O)c1cc2c(I)cc3c(c2c(-c2ccc4c(c2)OCO4)c1CO)OCO3 | > 100 | > 50 | > 20 | – | 10 | 80 | > 50 | > 80 | > 20
CN1Cc2c(cc3ccc4c(c3c2-c2ccc3c(c2)OCO3)OCO4)C1=O | 6 | 1 | > 20 | > 20 | > 3 | 8 | 0.67 | > 8 | –
CN(C)C(=O)c1cc2ccc3c(c2c(-c2ccc4c(c2)OCO4)c1C(=O)O)OCO3 | 76 | > 50 | > 20 | > 10 | > 10 | 70 | > 50 | > 70 | –
CCOC(=O)c1c(C(=O)OCC)c(-c2ccc3c(c2)OCO3)c2c3c(ccc2c1OC)OCO3 | > 100 | > 50 | > 20 | > 20 | > 10 | 24 | > 50 | > 24 | –
COc1ccc(-c2c3c(cc4ccc5c(c24)OCO5)C(=O)NC3)cc1OC | 5 | 0.5 | > 20 | > 10 | 3 | 16 | 0.6 | > 16 | –
COC(=O)c1cc2ccc3c(c2c(-c2ccc4c(c2)OCO4)c1C(=O)OC)OCO3 | 50 | > 50 | > 20 | > 20 | 10 | 28 | > 50 | > 28 | –
O=C1NCc2c1cc1c(Br)cc3c(c1c2-c1ccc2c(c1)OCO2)OCO3 | 38 | > 20 | > 20 | > 10 | 10 | 54 | 6.5 | > 54 | –
COc1ccc(-c2c3c(cc4ccc5c(c24)OCO5)C(=O)NC3=O)cc1OC | – | – | – | 0.8 | – | – | – | – | –
O=C1OC(O)c2c1c(-c1ccc3c(c1)OCO3)c1c3c(ccc1c2O)OCO3 (stereo unspecified) | 39 | > 28 | > 10 | > 20 | > 10 | 15 | > 23 | > 15 | –
COC(=O)c1c(C(=O)O)cc2ccc3c(c2c1-c1ccc2c(c1)OCO2)OCO3 | 74 | > 50 | > 20 | > 20 | > 10 | 90 | > 50 | > 90 | –
CC(=O)NN1Cc2c(cc3ccc4c(c3c2-c2ccc3c(c2)OCO3)OCO4)C1=O | 40 | 10 | 13 | > 20 | > 10 | 7 | 5 | > 7 | –
O=C(OCc1ccccc1)c1cc2ccc3c(c2c(-c2ccc4c(c2)OCO4)c1COCc1ccccc1)OCO3 | 50 | > 50 | > 20 | > 10 | 10 | 100 | > 50 | > 100 | –
O=C1OCc2c1cc1c(I)cc3c(c1c2-c1ccc2c(c1)OCO2)OCO3 | 70 | > 25 | > 10 | > 20 | > 10 | 80 | > 25 | > 80 | –
Cc1c(C(=O)OCCCO)cc2ccc3c(c2c1-c1ccc2c(c1)OCO2)OCO3 | 46 | > 25 | > 15 | > 10 | > 10 | 10 | > 25 | > 10 | –
NC(=O)c1cc2ccc3c(c2c(-c2ccc4c(c2)OCO4)c1C(N)=O)OCO3 | > 100 | > 50 | > 20 | > 10 | > 10 | > 100 | > 50 | > 100 | –
